# In ChEMBL document CHEMBL1138854, “Synthesis and antitumor activity of guanylhydrazones from 6-(2,4-dichloro-5-nitrophenyl)imidazo[2,1-b]thiazoles and 6-pyridylimidazo[2,1-b]thiazoles(1)” (2006):
# Where “and” joins values, the source holds several entries; their conditions need not be identical. Equal entries are not always repeated.
# What was measured:
# [1] = Antitumor activity against prostate cell lines of the NCI60 panel; type: functional; conditions: Homo sapiens; for TGI: read-out: pTGI (converted)
# How it was run: (§1)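 Run by NCI in the 60-cell-line panel (details in Supporting Information). Highest concentration 10^-4 M unless noted (one case 10-2.6 M). Values expressed as -log molar concentration giving 50% growth inhibition (pGI50), total cytostasis (pTGI) or 50% cell kill (pLC50); only values >4.00 reported; mean graph midpoint is the calculated panel mean.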
# [2] = Antitumor activity against leukemia cell lines of the NCI60 panel; type: functional; conditions: Homo sapiens; for TGI: read-out: pTGI (converted); how it was run: as §1
# [3] = Antitumor activity against colon cell lines of the NCI60 panel; type: functional; conditions: Homo sapiens; for TGI: read-out: pTGI (converted); how it was run: as §1
# [4] = Antitumor activity against renal cell lines of the NCI60 panel; type: functional, Homo sapiens; conditions: for TGI: read-out: pTGI (converted); how it was run: as §1
# NSCLC = assay: Antitumor activity against NSCLC cell lines of the NCI60 panel; type: functional; conditions: Homo sapiens; for TGI: read-out: pTGI (converted); how it was run: as §1
# [5] = Antitumor activity against ovarian cell lines of the NCI60 panel; type: functional; conditions: Homo sapiens; for TGI: read-out: pTGI (converted); how it was run: as §1
# [6] = Antitumor activity against CNS cell lines of the NCI60 panel; type: functional; conditions: Homo sapiens; for TGI: read-out: pTGI (converted); how it was run: as §1
# [7] = Antitumor activity against breast cell lines of the NCI60 panel; type: functional; conditions: Homo sapiens; for TGI: read-out: pTGI (converted); how it was run: as §1
# [8] = Antitumor activity against melanoma cell lines of the NCI60 panel; type: functional; conditions: Homo sapiens; for TGI: read-out: pTGI (converted); how it was run: as §1
SMILES,GI50 [1] [µM],TGI [1] [µM],GI50 [2] [µM],GI50 [3] [µM],TGI [3] [µM],"GI50 ([4]; Homo sapiens, renal) [µM]",GI50 (NSCLC) [µM],TGI (NSCLC) [µM],GI50 [5] [µM],TGI [5] [µM],GI50 [6] [µM],TGI [6] [µM],GI50 [7] [µM],TGI [7] [µM],GI50 [8] [µM],TGI [8] [µM],TGI [2] [µM],LC50 [4],"TGI ([4]; Homo sapiens, renal) [µM]","LC50 ([4]; Homo sapiens, renal, read-out: Log LC50 (converted)) [µM]"
Cc1cn2c(/C=N/NC(=N)N)c(-c3ccccn3)nc2s1,7.94,39.8,3.63,8.13,29.5,7.94,10.2,32.4,17.4,63.1,8.13,26.9,8.91,37.2,9.77,28.8,,,,
CC(/C=N/NC(=N)N)=N\NC(=N)N [MITOGUAZONE],100,1580,7.94,12.6,501,20,25.1,316,15.8,316,20,251,15.8,316,39.8,316,631,501 µM and 2000 µM,,
N=C(N)N/N=C/c1c(-c2cc([N+](=O)[O-])c(Cl)cc2Cl)nc2sccn12,2.09,,1.45,1.02,2.14,2,1.78,3.47,1.86,3.55,1.55,3.47,2.82,6.03,1.58,3.02,4.27,,,
Cc1sc2nc(-c3ccncc3)c(/C=N/NC(=N)N)n2c1C,55,,30.2,35.5,79.4,39.8,38.9,97.7,53.7,97.7,38.9,93.3,43.7,91.2,38,83.2,95.5,,89.1,
N=C(N)N/N=C/c1c(-c2cc([N+](=O)[O-])c(Cl)cc2Cl)nc2sc(Cl)cn12,19.1,93.3,3.55,5.75,50.1,29.5,22.9,72.4,19.5,66.1,10.7,64.6,10.5,38.9,11.2,53.7,44.7,,81.3,
Cc1csc2nc(-c3cc([N+](=O)[O-])c(Cl)cc3Cl)c(/C=N/N=C(N)N)n12,16.6,35.5,2.51,15.1,33.1,17,17,35.5,17,37.2,17.8,34.7,15.5,32.4,16.2,31.6,25.7,,33.1,
Cc1cn2c(/C=N/NC(=N)N)c(-c3cccnc3)nc2s1,6.92,24.5,4.79,5.62,20.9,9.55,13.8,36.3,15.8,36.3,12,28.2,7.08,22.4,10.2,25.7,51.3,,,
Cc1cn2c(/C=N/NC(=N)N)c(-c3cc([N+](=O)[O-])c(Cl)cc3Cl)nc2s1,,2.34,1.62,0.661,49,2.09,2.51,19.5,2.09,19.5,2.14,,4.17,,2.29,,,,11.7,60.3
